From PMC11912358 (RSC Advances, 2025)

Tests used:
HeLa cells = assay: Cellular uptake by flow cytometry; format: cell-based; conditions: 150 nM peptide, 1 h, 37 °C, 5% CO2, serum-free medium, AF647 fluorescence, AF647-NEt2 control as reference
[1] = Cytotoxicity assay using cell-counting kit-8; format: cell-based
Outline: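 HeLa cells (5 × 10³) exposed to dye-labelled (Alexa Fluor 647) tripeptides carrying perfluoroalkyl or alkyl chains for 1 h. Viability read with the CCK-8 reagent, and IC50 reported from this read-out.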

- Cellular uptake efficiency (fluorescence intensity of cells, RFI) (HeLa cells): comparable cellular uptake efficiencies
SMILES: C[C@H](NC(=O)CCCCCC1(C)C(=CC=CC=CC2=[N+](CCCS(=O)(=O)[O-])c3ccc(S(=O)(=O)O)cc3C2(C)C)N(CCCS(=O)(=O)O)c2ccc(S(=O)(=O)O)cc21)C(=O)N[C@@H](CC(=O)Nc1ccc(C(F)(F)C(F)(F)C(F)(F)C(F)(F)C(F)(F)C(F)(F)C(F)(F)C(F)(F)F)cc1)C(=O)N[C@@H](Cc1ccccc1)C(N)=O (some centres unmarked) [AF647-RF-tripeptide (RF = C8F17)]
- IC50 [1]: 41 ± 9 µM
